According to publication PMC10193422 (ACS Omega, 2023):
In brackets after ≈: the same amount, converted by molar mass.

Columns and labels:
[1] = Hemolysis assay; type: cell-based; details: rabbit, rabbit red blood cell suspension
[2] = system: Candida tropicalis 2718; assay: MIC, CLSI broth microdilution; type: cell-based; details: Candida tropicalis, 2718, 24 h, read-out: MIC C. tro 2718
Outline: (§1)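 CLSI broth microdilution (M27-A3 and M60). Strains are kept frozen in YPD with 40% glycerol, passaged twice on Sabouraud dextrose agar at 30 °C, then grown overnight in YPD at 30 °C with shaking. Test compound is dissolved in DMSO, serially diluted in growth medium, inoculated, and incubated at 30 °C. Candida spp. are read at 24 h, C. glabrata at 48 h and C. neoformans at 72 h. MIC is the first well with ≥50% growth reduction versus the drug-free well.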

[3] = system: Candida albicans SC5314; assay: MIC, CLSI broth microdilution; type: cell-based; details: SC5314, 24 h, read-out: MIC C. alb SC5314
Outline: as §1

[4] = system: Aspergillus fumigatus 7544; assay: MIC, CLSI broth microdilution; type: cell-based; details: Aspergillus fumigatus, 7544, 48 h, read-out: MIC A. fum 7544
Outline: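 Mould MIC by CLSI broth microdilution (M27-A3 and M60). The strain comes from a frozen YPD/40% glycerol stock. Test compound is dissolved in DMSO and serially diluted in growth medium. Wells are inoculated and incubated at 35 °C for 48 h. MIC is the first well with ≥50% growth reduction versus the drug-free control.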

[5] = system: Cryptococcus neoformans H99; assay: MIC, CLSI broth microdilution; type: cell-based; details: H99, 72 h, read-out: MIC C. neo H99
Outline: as §1

[6] = system: sterol composition in C. albicans SC5314; assay: Sterol composition analysis by GC-MS; type: cell-based, Candida albicans; details: compounds at 0.008 μg/mL, FLC at 8 μg/mL
[7] = system: C. auris 888; assay: MIC against drug-resistant C. auris clinical isolate; type: cell-based, Candida auris; details: Candidozyma auris, 888, 24 h, read-out: MIC C. aur 888
[8] = system: C. auris 791; assay: as above; type: cell-based, Candida auris; details: Candidozyma auris, 791, 24 h, read-out: MIC C. aur 791
[9] = system: C. auris 789; assay: as above; type: cell-based, Candida auris; details: Candidozyma auris, 789, 24 h, read-out: MIC C. aur 789
[10] = system: C. auris BS12372; assay: as above; type: cell-based, Candida auris; details: Candidozyma auris, BS12372, 24 h, read-out: MIC C. aur BS12372
[11] = system: C. auris 887; assay: as above; type: cell-based, Candida auris; details: Candidozyma auris, 887, 24 h, read-out: MIC C. aur 887
[12] = system: C. auris D12; assay: as above; type: cell-based, Candida auris; details: Candidozyma auris, D12, 24 h, read-out: MIC C. aur D12
[13] = system: Candida albicans; details: cited from earlier work

C[C@@H]1[C@H](O)[C@@H](C)/C=C/C=C/C=C/C=C/C=C/C=C/C=C/[C@H](O[C@@H]2O[C@H](C)[C@@H](O)[C@H](N)[C@@H]2O)C[C@@H]2O[C@](O)(C[C@@H](O)C[C@@H](O)[C@H](O)CC[C@@H](O)C[C@@H](O)CC(=O)O[C@H]1C)C[C@H](O)[C@H]2C(=O)O [AmB, amphotericin B]
hemolysis at 1 h, 32 μg/mL [1]: 26.8% | hemolysis at 1 h, 64 μg/mL [1]: 100%

CC[C@@H]([C@H](C)O)n1ncn(-c2ccc(N3CCN(c4ccc(OC[C@@H]5CO[C@@](Cn6cncn6)(c6ccc(F)cc6F)C5)cc4)CC3)cc2)c1=O [POS, posaconazole]
MIC [2]: < 0.008 µg/mL | MIC [3]: < 0.008 µg/mL | MIC [4]: 0.125 µg/mL (≈ 0.178 µM) | MIC [5]: < 0.008 µg/mL

OC(Cn1cncn1)(Cn1cncn1)c1ccc(F)cc1F [FLC, fluconazole]
ergosterol content in treated cells [6]: almost completely depleted | MIC [7]: > 64 µg/mL | MIC [8]: > 64 µg/mL | MIC [2]: < 0.125 µg/mL | MIC [3]: 0.25 µg/mL (≈ 0.816 µM) | MIC [4]: > 64 µg/mL | MIC [5]: 8 µg/mL (≈ 26.1 µM) | MIC [9]: > 64 µg/mL | MIC [10]: > 64 µg/mL | MIC [11]: > 64 µg/mL | MIC [12]: > 64 µg/mL

C[C@@H](c1ncncc1F)[C@](O)(Cn1cncn1)c1ccc(F)cc1F [VOC, voriconazole]
MIC [2]: < 0.008 µg/mL | MIC [3]: < 0.008 µg/mL | MIC [4]: 0.125 µg/mL (≈ 0.358 µM) | MIC [5]: 0.0625 µg/mL (≈ 0.179 µM) | MIC against Candida albicans [13]: 0.06 µg/mL (≈ 0.172 µM)

O[C@@](Cn1cnnn1)(c1ccc(F)cc1F)C(F)(F)c1ccc(-c2ccc(OCC(F)(F)F)cc2)cn1 [OTC, oteseconazole]
MIC [7]: 8 µg/mL (≈ 15.2 µM) | MIC [8]: 8 µg/mL (≈ 15.2 µM) | MIC [2]: < 0.008 µg/mL | MIC [3]: < 0.008 µg/mL | MIC [4]: > 64 µg/mL | MIC [5]: < 0.008 µg/mL | MIC [9]: 2 µg/mL (≈ 3.79 µM) | MIC [10]: < 0.0625 µg/mL | MIC [11]: 4 µg/mL (≈ 7.58 µM) | MIC [12]: 0.25 µg/mL (≈ 0.474 µM)
